Laboratory results: ChEMBL document CHEMBL3992509, “Discovery of a Highly Potent, Selective, and Metabolically Stable Inhibitor of Receptor-Interacting Protein 1 (RIP1) for the Treatment of Systemic Inflammatory Response Syndrome” (J Med Chem, 2017)
Calls of active or inactive are those of the source. No cut-off for these calls is given here.

Experiments:
[1] = target: Voltage-gated inwardly rectifying potassium channel KCNH2 (Homo sapiens, UniProt Q12809); experiment: Inhibition of human ERG at 30 uM by manual patch clamp method
Outline: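 Manual patch clamp on hERG channel, tested up to 30 μM.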

Mus musculus [2] = experiment: Toxicity in C57BL/6J mouse assessed as injury at 50 mg/kg administered once in every 3 hrs for 24 hrs; assay type: organism-based; conditions: in vivo
Outline: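 Mice dosed 50 mg/kg every 3 h for 24 h and examined for injury.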

[3] = Half life in mouse liver microsomes in presence of NADPH by LC-MS/MS analysis; assay type: ADME, microsome
Mus musculus [4] = experiment: Protection against TNFalpha-induced mortality in ip dosed C57BL/6J mouse assessed as increase in survival rate pretreated for 17 mins followed by TNFalpha injection and subsequent compound treatment once in every 12 hrs measured every 30 mins up to 60 hrs post TNFalpha injection during compound dosing; assay type: functional, organism-based
Outline: (§1)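 C57BL/6 mice, 6-8 weeks, ~20 g, randomized (n = 6~10). Given 5.5 μg mTNFα (~0.25 mg/kg) IV in endotoxin-free PBS, 0.2 mL. Compound IP 17 min before TNFα: either once at 6 mg/kg or […], 1, 3 mg/kg then every 12 h; vehicle controls. Survival checked every 30 min to 60 h.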

Mus musculus [5] = experiment: Protection against TNFalpha-induced mortality in ip dosed C57BL/6J mouse assessed as increase in survival rate administered as single dose 17 mins before TNFalpha injection measured every 30 mins up to 60 hrs post TNFalpha injection; assay type: functional, organism-based; outline: as §1
Mus musculus [6] = experiment: Protection against TNFalpha-induced pancreas damage in C57BL/6J mouse at 0.3 to 3 mg/kg, ip pretreated for 17 mins followed by TNFalpha injection and subsequent compound treatment once in every 12 hrs measured 24 hrs post TNFalpha injection by hematoxylin and eosin staining based assay; assay type: functional, organism-based
Outline: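 Mice given mTNFα IV; compound 0.3, 1, 3 mg/kg IP 17 min before and every 12 h. Killed 24 h post-TNFα. Organs fixed 24 h in 10% neutral buffered formalin, paraffin-embedded, 5-μm sections, H&E stained; ×200, at least three mice each.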

Sequence of Voltage-gated inwardly rectifying potassium channel KCNH2 (Q12809 whole entry): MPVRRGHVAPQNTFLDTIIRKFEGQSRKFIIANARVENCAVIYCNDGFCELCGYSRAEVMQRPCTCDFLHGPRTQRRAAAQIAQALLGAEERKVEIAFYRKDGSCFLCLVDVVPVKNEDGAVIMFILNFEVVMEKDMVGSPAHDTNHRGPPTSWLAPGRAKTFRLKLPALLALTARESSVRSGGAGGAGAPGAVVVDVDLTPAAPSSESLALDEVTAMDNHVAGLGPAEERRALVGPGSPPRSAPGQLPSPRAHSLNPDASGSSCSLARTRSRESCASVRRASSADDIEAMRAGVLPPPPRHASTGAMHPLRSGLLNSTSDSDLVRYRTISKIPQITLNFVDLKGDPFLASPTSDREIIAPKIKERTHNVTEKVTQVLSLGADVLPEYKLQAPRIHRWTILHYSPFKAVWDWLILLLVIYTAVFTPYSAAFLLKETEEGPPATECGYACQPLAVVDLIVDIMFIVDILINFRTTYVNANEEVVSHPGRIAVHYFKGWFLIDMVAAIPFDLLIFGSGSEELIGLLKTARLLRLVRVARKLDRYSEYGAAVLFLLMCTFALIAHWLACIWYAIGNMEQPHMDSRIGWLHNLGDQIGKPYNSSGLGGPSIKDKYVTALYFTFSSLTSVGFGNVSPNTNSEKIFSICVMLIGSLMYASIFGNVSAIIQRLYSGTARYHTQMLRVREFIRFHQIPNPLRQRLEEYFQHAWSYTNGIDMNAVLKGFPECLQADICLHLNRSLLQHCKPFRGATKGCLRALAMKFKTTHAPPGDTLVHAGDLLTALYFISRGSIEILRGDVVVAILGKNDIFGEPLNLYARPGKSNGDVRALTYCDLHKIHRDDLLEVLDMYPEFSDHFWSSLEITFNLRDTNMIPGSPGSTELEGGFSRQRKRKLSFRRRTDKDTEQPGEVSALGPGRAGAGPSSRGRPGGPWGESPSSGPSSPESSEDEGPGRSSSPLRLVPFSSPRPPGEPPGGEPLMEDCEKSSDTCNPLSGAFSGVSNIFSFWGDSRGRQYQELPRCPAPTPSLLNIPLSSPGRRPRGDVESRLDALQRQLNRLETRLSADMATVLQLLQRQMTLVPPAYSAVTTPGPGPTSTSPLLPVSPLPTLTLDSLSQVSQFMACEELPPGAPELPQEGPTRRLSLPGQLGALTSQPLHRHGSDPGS

For `CCC(C)(C)C(=O)N(O)Cc1ccccc1`, the “inhibition (INH)” value [1] was “Not Active”, the Activity (Mus musculus [2]) was “Non-Toxic” and the half-life [3] was 35.5 min. The Activity (Mus musculus [4]) was “Dose-dependent effect”, the Activity (Mus musculus [5]) was “Dose-dependent effect” and the Activity (Mus musculus [6]) was “Active”.
